Assay results: ChEMBL document CHEMBL1152432, “2-Arylamino-4-amino-5-aroylthiazoles. "One-pot" synthesis and biological evaluation of a new class of inhibitors of tubulin polymerization” (J Med Chem, 2009)
pIC50: −log10 of the molar value.

Tests used:
[1] = tested on: MOLT-4; assay: Antiproliferative activity against human MOLT4 cells after 2 days by coulter counter method; format: functional, cell-based; conditions: MOLT-4, 48 h
In short: (§1)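 Cells seeded at 300,000-500,000 cells/mL, mixed 1:1 with compound dilutions and incubated 2 days at 37 °C. Cell number counted by Coulter counter. Mean ± SE of at least three independent experiments.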

[2] = tested on: FM3A; assay: Antiproliferative activity against mouse FM3A cells after 2 days by coulter counter method; format: functional, cell-based; conditions: 48 h; in short: as §1
[3] = tested on: L1210; assay: Antiproliferative activity against mouse L1210 cells after 2 days by coulter counter method; format: functional, cell-based; conditions: L1210, 48 h
In short: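 Cells seeded at 300,000-500,000 cells/mL, mixed 1:1 with compound dilutions and incubated 2 days at 37 °C. Cell number counted by Coulter counter. IC50 is the concentration giving 50% inhibition of proliferation, taken from dose-response curves. Mean ± SE of at least three independent experiments.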

[4] = tested on: CCRF-CEM; assay: Antiproliferative activity against human CEM cells after 2 days by coulter counter method; format: functional, cell-based; conditions: 48 h; in short: as §1
[5] = tested on: HeLa; assay: Antiproliferative activity against human HeLa cells after 2 days by coulter counter method; format: functional, cell-based; conditions: 48 h; in short: as §1
[6] = species on record: Bos taurus; assay: Displacement of [3H]colchicine from bovine brain tubulin at 1 uM
In short: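 Reaction mixtures held 1 μM bovine brain tubulin, 5 μM [3H]colchicine and 1 μM test compound. Inhibition of radiolabelled colchicine binding to tubulin was measured.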

[7] = tested on: HeLa; assay: Induction of apoptosis in human HeLa cells assessed as appearance of hypodiploid cells after 24 hrs using propidium iodide staining by flow cytometry; format: functional, cell-based
In short: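 HeLa cells (5×10^5, exponential growth) exposed to a range of concentrations for 24 h, then ethanol-fixed (70%, ice-cold), RNaseA-treated and propidium iodide-stained for flow cytometry. Apoptotic fraction taken as the cells forming a sub-G1 peak.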

[8] = tested on: HeLa; assay: Cell cycle arrest in human HeLa cells assessed as accumulation at subG1 phase at 30 nM after 24 hrs uisng propidium iodide staining by flow cytometry; format: functional
In short: (§2)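 Exponentially growing HeLa cells (5×10^5) treated 24 h. Floating and trypsinized cells pooled, fixed in ice-cold 70% ethanol, lysed with RNaseA buffer and stained with propidium iodide. DNA histograms acquired by flow cytometry. Percentages of G1, S and G2/M phases calculated on living cells, with the sub-G1 peak also scored.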

[9] = Inhibition of bovine brain tubulin polymerization by turbidimetry; parameters: species or system Bos taurus
In short: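 Purified bovine brain tubulin (10 μM) preincubated with varying compound concentrations in glutamate buffer at 30 °C, then chilled to 0 °C. GTP added, mixtures warmed to 30 °C in a recording spectrophotometer and assembly followed turbidimetrically.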

[10] = tested on: HeLa; assay: Cell cycle arrest in human HeLa cells assessed as accumulation at G1 phase at 30 nM after 24 hrs uisng propidium iodide staining by flow cytometry; format: functional; in short: as §2
[11] = tested on: HeLa; assay: Cell cycle arrest in human HeLa cells assessed as accumulation at S phase at 30 nM after 24 hrs uisng propidium iodide staining by flow cytometry; format: functional; in short: as §2
[12] = tested on: HeLa; assay: Cell cycle arrest in human HeLa cells assessed as accumulation at G2/M phase at 30 nM after 24 hrs uisng propidium iodide staining by flow cytometry; format: functional; in short: as §2

Row | Compound | pIC50 [1] | pIC50 [2] | pIC50 [3] | pIC50 [4] | pIC50 [5] | inhibition [6] | Activity [7] | Activity [8] | pIC50 [9] | Activity [10] | Activity [11] | Activity [12]
1 | COc1ccc(C(=O)c2sc(Nc3ccc(Cl)cc3)nc2N)cc1 | < 5.00 | < 5.00 | < 5.00 | < 5.00 | < 5.00 |  |  |  |  |  |  | 
2 | Nc1nc(Nc2ccccc2)sc1C(=O)c1ccccc1 | 5.14 | 5.09 | 5.09 | 5.41 | 5.21 | 35% |  |  |  |  |  | 
3 | COc1ccc(C(=O)c2sc(Nc3ccccc3)nc2N)cc1OC | 5.26 | < 5.00 | < 5.00 | 5.16 | 5.22 |  |  |  |  |  |  | 
4 | COc1ccc(C(=O)c2sc(Nc3ccc(F)cc3)nc2N)cc1 | < 5.00 | < 5.00 | < 5.00 | < 5.00 | < 5.00 |  |  |  |  |  |  | 
5 | COc1cccc(Nc2nc(N)c(C(=O)c3cc(OC)c(OC)c(OC)c3)s2)c1 | 6.28 | 5.70 | 5.68 | 5.89 | 6.00 |  |  |  |  |  |  | 
6 | COc1ccc(C(=O)c2sc(Nc3ccccc3)nc2N)cc1 | 5.16 | < 5.00 | < 5.00 | 5.04 | < 5.00 |  |  |  |  |  |  | 
7 | Nc1nc(Nc2ccc(F)cc2)sc1C(=O)c1ccccc1 | < 5.00 | < 5.00 | < 5.00 | < 5.00 | < 5.00 |  |  |  |  |  |  | 
8 | COc1ccc(Nc2nc(N)c(C(=O)c3ccccc3OC)s2)cc1 | 7.74 | 7.28 | 7.51 | 7.77 | 7.77 | 77% | Dose-dependent effect | 28.6% | 5.85 | 38.5% | 20.4% | 40.1%
9 | COc1ccc(Nc2nc(N)c(C(=O)c3ccc([N+](=O)[O-])cc3)s2)cc1 | 7.54 | 6.51 | 6.55 | 7.51 | 6.46 |  |  |  |  |  |  | 
10 | COc1cc(C(=O)c2sc(Nc3ccccc3)nc2N)cc(OC)c1OC | 8.22 | 7.64 | 7.74 | 8.03 | 7.85 | 75% | Dose-dependent effect | 22.2% | 5.60 | 32.1% | 25.6% | 42.3%
11 | COc1ccc(Nc2nc(N)c(C(=O)c3cccc(OC)c3)s2)cc1 | 8.40 | 7.30 | 7.46 | 8.00 | 7.43 | 84% |  | 9.6% | 5.85 | 40% | 20.8% | 39.2%
12 | COc1cc(C(=O)c2sc(Nc3ccc(Cl)cc3)nc2N)cc(OC)c1OC | 6.96 | 6.38 | 6.38 | 6.72 | 6.74 |  |  |  |  |  |  | 
13 | COc1ccc(Nc2nc(N)c(C(=O)c3ccc(Cl)cc3)s2)cc1 | 7.89 | 7.23 | 7.08 | 7.72 | 7.08 | 89% | Dose-dependent effect | 23.3% | 5.96 | 17.1% | 18.9% | 64%
14 | Cc1ccc(Nc2nc(-n3ccnc3C)cs2)cc1 | 6.29 | 5.92 | 5.74 | 5.82 | 6.28 | 58% |  |  | 5.40 |  |  | 
15 | COc1ccccc1C(=O)c1sc(Nc2ccccc2)nc1N | 5.89 | 5.96 | 5.96 | 6.14 | 5.92 |  |  |  |  |  |  | 
16 | COc1ccc(Nc2nc(N)c(C(=O)c3ccccc3)s2)cc1 | 6.64 | 6.14 | 6.07 | 6.52 | 6.64 |  |  |  |  |  |  | 
17 | COc1ccc(/C=C\c2cc(OC)c(OC)c(OC)c2)cc1O [COMBRETASTATIN A4] |  |  |  |  |  |  |  |  | 5.85 |  |  | 
18 | COc1ccc(Nc2nc(N)c(C(=O)c3ccc(OC)c(OC)c3)s2)cc1 | 7.43 | 7.15 | 7.42 | 8.00 | 7.28 | 63% | Dose-dependent effect | 17.8% | 5.55 | 35.7% | 15.5% | 48.8%
19 | COc1ccc(/N=c2/[nH]c(N)c(C(=O)c3ccc(OC)cc3)s2)cc1 | 6.49 | 6.20 | 6.33 | 5.92 | 6.48 |  |  |  |  |  |  | 
20 | COc1cccc(C(=O)c2sc(Nc3ccccc3)nc2N)c1 | 5.89 | 5.21 | 5.12 | 5.64 | 5.77 |  |  |  |  |  |  | 
21 | COc1cc(C(=O)c2sc(Nc3ccc(F)cc3)nc2N)cc(OC)c1OC | 6.55 | 7.24 | 6.05 | 6.40 | 6.36 |  |  |  |  |  |  | 
22 | Nc1nc(Nc2ccc(Cl)cc2)sc1C(=O)c1ccccc1 | < 5.00 | < 5.00 | < 5.00 | < 5.00 | < 5.00 |  |  |  |  |  |  | 
23 | COc1cc(C(=O)c2sc(Nc3ccc(C)cc3)nc2N)cc(OC)c1OC | 7.68 | 7.82 | 7.51 | 7.39 | 7.07 | 87% | Dose-dependent effect | 18.9% | 6.14 | 32.1% | 17.4% | 50.5%
24 | COc1cccc(Nc2nc(N)c(C(=O)c3ccccc3)s2)c1 | 5.82 | 5.30 | 5.09 | 5.54 | 5.49 | 43% |  |  | 5.44 |  |  | 
25 | Cc1ccc(Nc2nc(N)c(C(=O)c3ccccc3)s2)cc1 | 6.68 | 5.82 | 5.55 | 6.43 | 6.05 |  |  |  |  |  |  | 
26 | COc1ccc(Nc2nc(N)c(C(=O)c3cc(OC)c(OC)c(OC)c3)s2)cc1 | 6.32 | 5.66 | 5.82 | 5.96 | 6.25 |  |  |  |  |  |  | 
27 | COc1ccc(Nc2nc(N)c(C(=O)c3ccc(Br)cc3)s2)cc1 | 7.80 | 7.00 | 6.96 | 7.41 | 7.10 |  |  |  |  |  |  | 
